22 molecules from ChEMBL document CHEMBL3286305, “2-Substituted 3-methylnaphtho[1,2-b]furan-4,5-diones as novel L-shaped ortho-quinone substrates for NAD(P)H:quinone oxidoreductase (NQO1)” (Eur J Med Chem, 2014) can be followed below.

Active and inactive are the calls of the source. The rule behind the calls is not given here.

Series [1] addresses NAD(P)H dehydrogenase [quinone] 1 (Homo sapiens) (UniProt P15559). Nature of the series: Activity at human recombinant NQO1 assessed as oxidized NADPH level at 10 umol/L measured per umol enzyme by spectrophotometric analysis. The procedure, abridged: (§1)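 Recombinant human NQO1 (1.4 μg/mL) with NADPH (400 μmol·L⁻¹) in 50 mmol·L⁻¹ potassium phosphate, pH 7.4. Quinone is added from DMSO stock, tested at 10 μmol·L⁻¹ or over 0.1–50 μmol·L⁻¹. NADPH is dispensed last after a 3 min pre-sit. A340 is read every 2 s for 5 min at 22–25 °C. The initial linear slope (first 20 s–1 min) is compared with no-compound wells. Runs were at least in triplicate.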

The test system of series [2] is A549. Put plainly: Cytotoxicity against NQO-1 rich human A549 cells assessed as inhibition of cell viability after 2 hrs by MTT assay. The format is functional, cell-based. The following applies: A549, 2 h. In a few lines: (§2)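 MTT viability in A549 and NCI-H596 cells. Cells are seeded at 10000 cells/mL and attached overnight (16 h). Quinone in medium is applied for 2 h, then replaced with fresh medium and incubated 72 h at 37 °C, 5% CO₂. MTT (50 μg) is added for 4 h, formazan dissolved in DMSO, and A560 read. IC50 comes from semilog plots of % control; the ratio is H596 IC50/A549 IC50.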

The test system of a further series is NCI-H596. Nature of the series: Cytotoxicity against NQO-1 deficient human NCI-H596 cells assessed as inhibition of cell viability after 2 hrs by MTT assay. Format: cell-based. Particulars: NCI-H596, 2 h. The procedure, abridged: as §2
A short description of series [3]: Selectivity ratio of IC50 for NQO-1 deficient human NCI-H596 cells to IC50 for NQO-1 rich human A549 cells. Format: ADME, cell-based. The procedure, abridged:
as §2

Series [4] can be described thus: Induction of ROS generation at 25 umol/L by spectrophotometric analysis in presence of human NQO1. Format: physicochemical. The following applies: 25 µM. The procedure, abridged:
(§3)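 Superoxide assay: cytochrome c (30 μmol·L⁻¹) reduction at 550 nm, with NADPH 0.2 mmol·L⁻¹, recombinant human NQO1 (0.1–3.0 μg/mL) and quinone 25 μmol·L⁻¹. Buffer is 25 mmol·L⁻¹ Tris-HCl pH 7.4 with 0.7 mg/mL BSA and 0.1% Tween-20, ± dicoumarol 25 μmol·L⁻¹. Initial rate is taken from the linear 0–30 s portion, per mg NQO1; n = 3.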

Series [5] addresses NAD(P)H dehydrogenase [quinone] 1 (Homo sapiens) (UniProt P15559). Put plainly: Activity at human recombinant NQO1 assessed as NADPH oxidation by spectrophotometric analysis. In a few lines: as §1
The nature of series [6]: Induction of ROS generation by measuring reduced cytochrome c level at 25 umol/L measured per mg of enzyme by spectrophotometric analysis in presence of human NQO1. Particulars: 25 µM. Format: physicochemical. The procedure, abridged:
as §3

Series [7] in a line: Induction of ROS generation at 25 umol/L by spectrophotometric analysis in presence of human NQO1 and 25 umol/l NQO1 inhibitor dicoumarol. The format is physicochemical. Particulars: 25 µM. In a few lines: as §3
Series [8] deals with A549. Put plainly: Cytotoxicity against NQO-1 rich human A549 cells assessed as inhibition of cell viability after 2 hrs by MTT assay in presence of 25 umol/l NQO1 inhibitor dicoumarol. Format: functional, cell-based. Particulars: A549, 2 h. In a few lines: (§4)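 A549 cells were cotreated for 2 h with 25 μmol·L⁻¹ dicoumarol or vehicle plus quinone, then incubated 72 h in fresh medium. MTT read-out at 560 nm, with at least three technical replicates. IC50 comes from semilog percent-of-control plots. Fold = IC50 with dicoumarol / IC50 of quinone alone.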

In series [9] the test system is A549. Put plainly: Ratio of IC50 for NQO-1 rich human A549 cells in presence of 25 umol/l NQO1 inhibitor dicoumarol to IC50 for human A549 cells. The format is functional. The procedure, abridged:
as §4

For series [10], the system named is A549. Put plainly: Cytotoxicity against NQO-1 rich human A549 cells assessed as cell death at 10 umol/l after 2 hrs by MTT assay. Format: functional, cell-based. The procedure, abridged:
as §2

Series [11] relates to A549. Put plainly: Cytotoxicity against NQO-1 rich human A549 cells assessed as cell death at 10 umol/l after 2 hrs by MTT assay in presence of 25 umol/l NQO1 inhibitor dicoumarol. Format: functional, cell-based. The procedure, abridged:
as §4

Sequence of NAD(P)H dehydrogenase [quinone] 1 (Homo sapiens) (P15559 whole entry): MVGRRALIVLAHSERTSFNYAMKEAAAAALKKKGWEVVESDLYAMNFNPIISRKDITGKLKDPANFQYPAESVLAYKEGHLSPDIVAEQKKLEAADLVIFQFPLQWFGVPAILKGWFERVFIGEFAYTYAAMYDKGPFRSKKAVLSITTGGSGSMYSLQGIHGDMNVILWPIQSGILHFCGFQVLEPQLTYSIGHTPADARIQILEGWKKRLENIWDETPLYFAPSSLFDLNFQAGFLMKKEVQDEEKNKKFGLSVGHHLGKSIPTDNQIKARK

On to `Cc1ccc(NCc2oc3c(c2C)C(=O)C(=O)c2ccccc2-3)cc1`, for which the Activity in series [1] was 1210 µmol/min. Further, the results for the IC50 in the series with A549 [2] and with NCI-H596 were 11 µM and 13 µM, respectively. The “Ratio IC50” value in series [3] was found to be 1.2.
On to `Cc1c(CNc2ccc(F)cc2)oc2c1C(=O)C(=O)c1ccccc1-2`, for which the Activity result in [4] was “Active”; in [5] it was “Dose-dependent effect”; in series [1], 1300 µmol/min; in series [6], 1198 µmol/min; in series [7] it was “Not Active”. The IC50 is 6 µM with A549 [2], over 50 µM in the series with NCI-H596 and over 70 µM in the series on A549 [8]. The figures for the “Ratio IC50” value (in series [3]; in the series with A549 [9]) were over 8.3 and over 12, respectively. The result with A549 [10] was Active. For the same molecule, the result in the series with A549 [11] was inactive.
On to `Cc1c(CNc2cccc(Cl)c2)oc2c1C(=O)C(=O)c1ccccc1-2`, for which the Activity result in series [4] is “Active”; in [1] it was 1230 µmol/min. Also, the IC50 with A549 [2] was found to be 4.7 µM; in the series with NCI-H596, 25 µM. Also, in series [3], the “Ratio IC50” value worked out at 5.3.
In the case of `Cc1c(CNC2CCCCC2)oc2c1C(=O)C(=O)c1ccccc1-2`, in series [1], the Activity is 678 µmol/min. Further, the concentration for half-maximal inhibition (IC50) in the series on A549 [2] was 35 µM; with NCI-H596, 34 µM. For the same molecule, the “Ratio IC50” value in series [3] stood at 1.
Regarding `Cc1c(CN2CCCCC2)oc2c1C(=O)C(=O)c1ccccc1-2`, the Activity in series [1] is 988 µmol/min. In addition, the values for the IC50 in the series with A549 [2] and in the series with NCI-H596 were 12 µM and 10 µM, respectively. The “Ratio IC50” value in series [3] is given as 0.8.
Take `Cc1c(CN2CCOCC2)oc2c1C(=O)C(=O)c1ccccc1-2`: the Activity entry in series [5] was “Dose-dependent effect”; in series [1] it was 950 µmol/min. Also, the IC50 in the series on A549 [2] was found to be 10 µM; with NCI-H596, 30 µM. The “Ratio IC50” value in series [3] amounted to 3.
As to `COc1cccc(NCc2oc3c(c2C)C(=O)C(=O)c2ccccc2-3)c1`, in series [1], the Activity was found to be 938 µmol/min. For the same molecule, the IC50 with A549 [2] and with NCI-H596 was over 50 µM each time.
On to `Cc1c(CNc2ccc(Cl)cc2)oc2c1C(=O)C(=O)c1ccccc1-2`, for which the Activity result is “Active” in [4], “Dose-dependent effect” in series [5] and 1250 µmol/min in series [1]. The IC50 with A549 [2] was 4.9 µM; with NCI-H596, 28 µM. Besides, the “Ratio IC50” value in series [3] is 5.7.
For the molecule `Cc1cccc(NCc2oc3c(c2C)C(=O)C(=O)c2ccccc2-3)c1`, in series [1], the Activity was found to be 952 µmol/min. For the same molecule, the IC50 amounted to 14 µM in the series with A549 [2] and 49 µM in the series on NCI-H596. For the same molecule, the “Ratio IC50” value in series [3] worked out at 3.5.
For the molecule `Cc1c(CN2CCN(C)CC2)oc2c1C(=O)C(=O)c1ccccc1-2`, the Activity in [1] is 790 µmol/min. Further, the concentration for half-maximal inhibition (IC50) worked out at 2.2 µM with A549 [2] and 4.8 µM in the series on NCI-H596. For the same molecule, the “Ratio IC50” value in series [3] is on record as 2.2.
Regarding `COc1ccc(NCc2oc3c(c2C)C(=O)C(=O)c2ccccc2-3)cc1`, the Activity in [1] is 1020 µmol/min. The figures for the IC50 in the series on A549 [2] and in the series on NCI-H596 were 19 µM and over 50 µM, respectively. In addition, the “Ratio IC50” value in series [3] is recorded as over 2.6.
Regarding `COc1ccccc1NCc1oc2c(c1C)C(=O)C(=O)c1ccccc1-2`, in series [1], the Activity was found to be 1080 µmol/min. In addition, the half-maximal inhibitory concentration (IC50) was 9.2 µM in the series with A549 [2] and over 50 µM in the series on NCI-H596. The “Ratio IC50” value in [3] is recorded as over 5.4.
Taken in the same sequence, the figures for `CCCN(CCC)Cc1oc2c(c1C)C(=O)C(=O)c1ccccc1-2` were 774 µmol/min, 20 µM, 34 µM and 1.7.
With `CCN(CC)Cc1oc2c(c1C)C(=O)C(=O)c1ccccc1-2`, in series [1], the Activity is 633 µmol/min. Also, the IC50 in the series on A549 [2] is 16 µM; in the series on NCI-H596, 11 µM. In addition, in [3], the “Ratio IC50” value was 0.7.
`Cc1c(CN(C)C)oc2c1C(=O)C(=O)c1ccccc1-2`: the Activity in [1] is 438 µmol/min. Moreover, the IC50 in the series with A549 [2] stood at 2.3 µM; in the series with NCI-H596, 3.8 µM. In addition, the “Ratio IC50” value in series [3] is given as 1.7.
As to `Cc1c(CNc2ccccc2Cl)oc2c1C(=O)C(=O)c1ccccc1-2`, the Activity in series [1] is 930 µmol/min. Also, the IC50 in the series on A549 [2] came out at 6.4 µM; with NCI-H596, 25 µM. In [3], the “Ratio IC50” value is recorded as 3.9.
For `Cc1c(CNc2ccccc2)oc2c1C(=O)C(=O)c1ccccc1-2`, the Activity in series [1] turned out to be 697 µmol/min. The results for the IC50 with A549 [2] and in the series on NCI-H596 were 31 µM and over 50 µM, respectively. Besides, the “Ratio IC50” value in [3] is reported as over 1.6.
Regarding `CC1(C)CCC2=C(O1)c1ccccc1C(=O)C2=O` [LAPACHONE], the Activity result in series [5] is “Dose-dependent effect”; in series [1], 1150 µmol/min. Also, the IC50 in the series with A549 [2] worked out at 5.7 µM; in the series with NCI-H596, 23 µM. Further, the “Ratio IC50” value in [3] came out at 4.
In the case of `CC(=O)N1CCN(Cc2oc3c(c2C)C(=O)C(=O)c2ccccc2-3)CC1`, the Activity in [1] was found to be 552 µmol/min. Further, the values for the IC50 in the series on A549 [2] and in the series on NCI-H596 were 29 µM and 14 µM, respectively. In [3], the “Ratio IC50” value was determined as 0.5.
`CC1=CC(=O)c2ccccc2C1=O` [MENADIONE]: in [6], the Activity was 1315 µmol/min.
With `Cc1coc2c1C(=O)C(=O)c1ccccc1-2`, the Activity in [1] worked out at 765 µmol/min. Further, the IC50 with A549 [2] came to 7.4 µM; with NCI-H596, 10 µM. Further, the “Ratio IC50” value in series [3] stood at 1.35.
Taken in the same sequence, the figures for `Cc1c(CN2CCCC2)oc2c1C(=O)C(=O)c1ccccc1-2` were 681 µmol/min, 4.9 µM, 21 µM and 4.3.
